Laboratory results from ChEMBL document CHEMBL3400013, “Synthesis and biological activity evaluation of hydrazone derivatives based on a Tröger's base skeleton” (Bioorg Med Chem, 2015).
Calls of active or inactive are those of the source. The rule behind the calls is not given here.

Test system: BJ
Test: Selectivity index, ratio of IC50 for human BJ cells to IC50 for human K562 cells
Format: functional
Conditions: not given

| SMILES | Ratio IC50 |
| --- | --- |
| COc1cccnc1/C=N/NC(=O)c1ccc2c3c(ccc2c1)N1Cc2c(ccc4cc(C(=O)N/N=C/c5ncccc5OC)ccc24)N(C3)C1 | 1.8 |

Test system: K562
Test: Selectivity index, ratio of IC50 for human MRC5 cells to IC50 for human K562 cells
Format: functional
Conditions: not given

| SMILES | Ratio IC50 |
| --- | --- |
| COc1cccnc1/C=N/NC(=O)c1ccc2c3c(ccc2c1)N1Cc2c(ccc4cc(C(=O)N/N=C/c5ncccc5OC)ccc24)N(C3)C1 | 1.8 |

Test system: Escherichia coli
Test: Antimicrobial activity against Escherichia coli CCM 3954 up to 200 uM after 24 to 48 hrs by broth microdilution method
Format: functional, organism-based
Conditions: not given

| SMILES | Activity |
| --- | --- |
| COc1cccnc1/C=N/NC(=O)c1ccc2c3c(ccc2c1)N1Cc2c(ccc4cc(C(=O)N/N=C/c5ncccc5OC)ccc24)N(C3)C1 | inactive |

Test system: not listed separately
Test: Metal chelating activity of the compound assessed as formation of Ca2+ complex by UV-vis spectrometry
Format: physicochemical
Conditions: not given

| SMILES | Activity |
| --- | --- |
| COc1cccnc1/C=N/NC(=O)c1ccc2c3c(ccc2c1)N1Cc2c(ccc4cc(C(=O)N/N=C/c5ncccc5OC)ccc24)N(C3)C1 | Not Active |

Test system: Candida parapsilosis
Test: Antifungal activity against Candida parapsilosis up to 200 uM after 24 to 48 hrs by broth microdilution method
Format: functional, organism-based
Conditions: not given

| SMILES | Activity |
| --- | --- |
| COc1cccnc1/C=N/NC(=O)c1ccc2c3c(ccc2c1)N1Cc2c(ccc4cc(C(=O)N/N=C/c5ncccc5OC)ccc24)N(C3)C1 | inactive |

Test system: Candida albicans
Test: Antifungal activity against Candida albicans up to 200 uM after 24 to 48 hrs by broth microdilution method
Format: functional, organism-based
Conditions: not given

| SMILES | Activity |
| --- | --- |
| COc1cccnc1/C=N/NC(=O)c1ccc2c3c(ccc2c1)N1Cc2c(ccc4cc(C(=O)N/N=C/c5ncccc5OC)ccc24)N(C3)C1 | inactive |

Test system: not listed separately
Test: Metal chelating activity of the compound assessed as formation of Zn2+ complex by UV-vis spectrometry
Format: physicochemical
Conditions: not given

| SMILES | Activity |
| --- | --- |
| COc1cccnc1/C=N/NC(=O)c1ccc2c3c(ccc2c1)N1Cc2c(ccc4cc(C(=O)N/N=C/c5ncccc5OC)ccc24)N(C3)C1 | Active |

Test system: BJ
Test: Selectivity index, ratio of IC50 for human BJ cells to IC50 for human HCT116 cells
Format: functional
Conditions: not given

| SMILES | Ratio IC50 |
| --- | --- |
| COc1cccnc1/C=N/NC(=O)c1ccc2c3c(ccc2c1)N1Cc2c(ccc4cc(C(=O)N/N=C/c5ncccc5OC)ccc24)N(C3)C1 | 1.2 |

Test system: not listed separately
Test: Metal chelating activity of the compound assessed as formation of Mn2+ complex by UV-vis spectrometry
Format: physicochemical
Conditions: not given

| SMILES | Activity |
| --- | --- |
| COc1cccnc1/C=N/NC(=O)c1ccc2c3c(ccc2c1)N1Cc2c(ccc4cc(C(=O)N/N=C/c5ncccc5OC)ccc24)N(C3)C1 | Not Active |

Test system: Pseudomonas aeruginosa
Test: Antimicrobial activity against multidrug-resistant Pseudomonas aeruginosa A/16575 up to 200 uM after 24 to 48 hrs by broth microdilution method
Format: functional, organism-based
Conditions: not given

| SMILES | Activity |
| --- | --- |
| COc1cccnc1/C=N/NC(=O)c1ccc2c3c(ccc2c1)N1Cc2c(ccc4cc(C(=O)N/N=C/c5ncccc5OC)ccc24)N(C3)C1 | inactive |

Test system: not listed separately
Test: Metal chelating activity of the compound assessed as formation of Fe3+ complex by UV-vis spectrometry
Format: physicochemical
Conditions: not given

| SMILES | Activity |
| --- | --- |
| COc1cccnc1/C=N/NC(=O)c1ccc2c3c(ccc2c1)N1Cc2c(ccc4cc(C(=O)N/N=C/c5ncccc5OC)ccc24)N(C3)C1 | Active |

Test system: K562
Test: Cytostatic activity against human K562 cells after 72 hrs by MTT assay
Format: functional, cell-based
Conditions: K562, 72 h
In short: (§1)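 Cells were seeded at 25,000–30,000 per well and pre-incubated for 24 h at 37°C in 5% CO2. Four-fold compound dilutions were added in duplicate and incubated for 72 h. MTT was added for 1–4 h, and formazan was dissolved in 10% aq SDS (pH 5.5) overnight at 37°C. OD was read at 540 nm. IC50 came from dose-response curves, mean ± SD of eight independent experiments.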

| SMILES | IC50 |
| --- | --- |
| COc1cccnc1/C=N/NC(=O)c1ccc2c3c(ccc2c1)N1Cc2c(ccc4cc(C(=O)N/N=C/c5ncccc5OC)ccc24)N(C3)C1 | 55.6 µM |

Test system: A549
Test: Cytostatic activity against human A549 cells after 72 hrs by MTT assay
Format: functional, cell-based
Conditions: A549, 72 h
In short: as §1

| SMILES | IC50 |
| --- | --- |
| COc1cccnc1/C=N/NC(=O)c1ccc2c3c(ccc2c1)N1Cc2c(ccc4cc(C(=O)N/N=C/c5ncccc5OC)ccc24)N(C3)C1 | > 100 µM |

Test system: not listed separately
Test: Cytostatic activity against human HCT116 cells after 72 hrs by MTT assay
Format: functional, cell-based
Conditions: HCT-116, 72 h
In short: as §1

| SMILES | IC50 |
| --- | --- |
| COc1cccnc1/C=N/NC(=O)c1ccc2c3c(ccc2c1)N1Cc2c(ccc4cc(C(=O)N/N=C/c5ncccc5OC)ccc24)N(C3)C1 | 85.7 µM |

Test system: Nucleic Acid
Test: Binding affinity to DNA (unknown origin) assessed as DNA intercalation by UV-visible spectrophotometry in presence of Fe3+
Format: nucleic-acid assay
Conditions: not given

| SMILES | Activity |
| --- | --- |
| COc1cccnc1/C=N/NC(=O)c1ccc2c3c(ccc2c1)N1Cc2c(ccc4cc(C(=O)N/N=C/c5ncccc5OC)ccc24)N(C3)C1 | Active |

Test system: BJ
Test: Selectivity index, ratio of IC50 for human BJ cells to IC50 for human CCRF-CEM cells
Format: functional
Conditions: pooled result: one value given for 2 cell lines, strains, targets or settings

| SMILES | Ratio IC50 |
| --- | --- |
| COc1cccnc1/C=N/NC(=O)c1ccc2c3c(ccc2c1)N1Cc2c(ccc4cc(C(=O)N/N=C/c5ncccc5OC)ccc24)N(C3)C1 | 2.7 |

Test system: not listed separately
Test: Metal chelating activity of the compound assessed as formation of Ni2+ complex by UV-vis spectrometry
Format: physicochemical
Conditions: not given

| SMILES | Activity |
| --- | --- |
| COc1cccnc1/C=N/NC(=O)c1ccc2c3c(ccc2c1)N1Cc2c(ccc4cc(C(=O)N/N=C/c5ncccc5OC)ccc24)N(C3)C1 | Active |

Test system: Escherichia coli
Test: Antimicrobial activity against multidrug-resistant Escherichia coli C/16702 up to 200 uM after 24 to 48 hrs by broth microdilution method
Format: functional, organism-based
Conditions: not given

| SMILES | Activity |
| --- | --- |
| COc1cccnc1/C=N/NC(=O)c1ccc2c3c(ccc2c1)N1Cc2c(ccc4cc(C(=O)N/N=C/c5ncccc5OC)ccc24)N(C3)C1 | inactive |

Test system: Staphylococcus aureus
Test: Antimicrobial activity against methicillin-resistant Staphylococcus aureus MRSA 4591 up to 200 uM after 24 to 48 hrs by broth microdilution method
Format: functional, organism-based
Conditions: not given

| SMILES | Activity |
| --- | --- |
| COc1cccnc1/C=N/NC(=O)c1ccc2c3c(ccc2c1)N1Cc2c(ccc4cc(C(=O)N/N=C/c5ncccc5OC)ccc24)N(C3)C1 | inactive |

Test system: CEM-DNR
Test: Selectivity index, ratio of IC50 for human MRC5 cells to IC50 for human CEM-DNR cells
Format: functional
Conditions: not given

| SMILES | Ratio IC50 |
| --- | --- |
| COc1cccnc1/C=N/NC(=O)c1ccc2c3c(ccc2c1)N1Cc2c(ccc4cc(C(=O)N/N=C/c5ncccc5OC)ccc24)N(C3)C1 | 14.9 |

Test system: Nucleic Acid
Test: Binding affinity to DNA (unknown origin) assessed as DNA intercalation by UV-visible spectrophotometry in presence of Cu2+
Format: nucleic-acid assay
Conditions: not given

| SMILES | Activity |
| --- | --- |
| COc1cccnc1/C=N/NC(=O)c1ccc2c3c(ccc2c1)N1Cc2c(ccc4cc(C(=O)N/N=C/c5ncccc5OC)ccc24)N(C3)C1 | Active |

Test system: HCT-116
Test: Selectivity index, ratio of IC50 for human MRC5 cells to IC50 for human HCT116 cells
Format: functional
Conditions: not given

| SMILES | Ratio IC50 |
| --- | --- |
| COc1cccnc1/C=N/NC(=O)c1ccc2c3c(ccc2c1)N1Cc2c(ccc4cc(C(=O)N/N=C/c5ncccc5OC)ccc24)N(C3)C1 | 1.2 |

Test system: HCT-116
Test: Selectivity index, ratio of IC50 for human MRC5 cells to IC50 for human p53-/- HCT116 cells
Format: functional
Conditions: not given

| SMILES | Ratio IC50 |
| --- | --- |
| COc1cccnc1/C=N/NC(=O)c1ccc2c3c(ccc2c1)N1Cc2c(ccc4cc(C(=O)N/N=C/c5ncccc5OC)ccc24)N(C3)C1 | 1 |

Test system: Nucleic Acid
Test: Binding affinity to DNA (unknown origin) assessed as DNA intercalation by UV-visible spectrophotometry in presence of Zn2+
Format: nucleic-acid assay
Conditions: not given

| SMILES | Activity |
| --- | --- |
| COc1cccnc1/C=N/NC(=O)c1ccc2c3c(ccc2c1)N1Cc2c(ccc4cc(C(=O)N/N=C/c5ncccc5OC)ccc24)N(C3)C1 | Active |

Test system: not listed separately
Test: Metal chelating activity of the compound assessed as formation of Cr3+ complex by UV-vis spectrometry
Format: physicochemical
Conditions: not given

| SMILES | Activity |
| --- | --- |
| COc1cccnc1/C=N/NC(=O)c1ccc2c3c(ccc2c1)N1Cc2c(ccc4cc(C(=O)N/N=C/c5ncccc5OC)ccc24)N(C3)C1 | Not Active |
